# Results taken from ChEMBL document CHEMBL4342528, “Discovery of a First-in-Class Protein Arginine Methyltransferase 6 (PRMT6) Covalent Inhibitor” (J Med Chem, 2020).
# Active and inactive are the calls of the source. The calls are words filed in the database; no cut-off is given here.
# Legend:
# [1] = molecular target: Histone-lysine N-methyltransferase PRDM9 (Homo sapiens) (UniProt Q9NQV7); test: Inhibition of PRDM9 (unknown origin) assessed as reduction in incorporation of [3H]-labeled methyl group into biotinylated substrate using [3H-SAM] at 10 uM incubated for 1 hr by scintillation proximity assay
# Summary of the method: (§1)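 Panel of 33 methyltransferases (22 PKMTs, 3 DNMTs, 8 PRMTs), each tested at 10 and 50 μM compound. Activity was read as ³H-methyl transfer from ³H-SAM in a radiometric assay done as previously described.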
# [2] = molecular target: Histone-lysine N-methyltransferase SETD7 (Homo sapiens) (UniProt Q8WTS6); test: Inhibition of SETD7 (unknown origin) assessed as reduction in incorporation of [3H]-labeled methyl group into biotinylated substrate using [3H-SAM] at 10 uM incubated for 1 hr by scintillation proximity assay; summary of the method: as §1
# [3] = molecular target: T1, Histone-arginine methyltransferase CARM1 (Homo sapiens) (UniProt Q86X55); test: Inhibition of PRMT4 in human MCF7 cells assessed as reduction in BAF155 asymmetric dimethylation at 0.2 to 20 uM incubated for 2 days; assay type: cell-based
# T1 sequence (whole entry): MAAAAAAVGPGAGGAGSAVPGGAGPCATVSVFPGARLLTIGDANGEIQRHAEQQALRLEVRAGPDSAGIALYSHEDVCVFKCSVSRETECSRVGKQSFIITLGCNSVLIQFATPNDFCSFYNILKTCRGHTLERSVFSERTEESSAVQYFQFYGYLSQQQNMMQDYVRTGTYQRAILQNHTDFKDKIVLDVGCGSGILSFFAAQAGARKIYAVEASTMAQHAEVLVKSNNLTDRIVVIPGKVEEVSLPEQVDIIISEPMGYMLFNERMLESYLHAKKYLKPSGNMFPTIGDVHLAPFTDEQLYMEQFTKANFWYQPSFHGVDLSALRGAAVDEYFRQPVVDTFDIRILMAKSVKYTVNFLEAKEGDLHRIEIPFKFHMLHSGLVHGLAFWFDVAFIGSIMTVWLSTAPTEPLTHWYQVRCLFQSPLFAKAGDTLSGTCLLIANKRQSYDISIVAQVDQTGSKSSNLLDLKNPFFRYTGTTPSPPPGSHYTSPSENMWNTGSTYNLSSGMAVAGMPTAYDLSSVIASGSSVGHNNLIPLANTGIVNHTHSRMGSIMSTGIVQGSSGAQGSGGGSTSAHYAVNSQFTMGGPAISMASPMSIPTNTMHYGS
# [4] = molecular target: Histone-lysine N-methyltransferase EHMT1 (Homo sapiens) (UniProt Q9H9B1); test: Inhibition of GLP (unknown origin) assessed as reduction in incorporation of [3H]-labeled methyl group into biotinylated substrate using [3H-SAM] at 10 uM incubated for 1 hr by scintillation proximity assay; summary of the method: as §1
# [5] = molecular target: Histone-lysine N-methyltransferase SUV39H1 (Homo sapiens) (UniProt O43463); test: Inhibition of SUV39H1 (unknown origin) assessed as reduction in incorporation of [3H]-labeled methyl group into biotinylated substrate using [3H-SAM] at 50 uM incubated for 1 hr by scintillation proximity assay relative to control; summary of the method: as §1
# [6] = molecular target: N-lysine methyltransferase KMT5A (Homo sapiens) (UniProt Q9NQR1); test: Inhibition of SETD8 (unknown origin) assessed as reduction in incorporation of [3H]-labeled methyl group into biotinylated substrate using [3H-SAM] at 10 uM incubated for 1 hr by scintillation proximity assay; summary of the method: as §1
# [7] = molecular target: T2, Protein arginine N-methyltransferase 3 (Homo sapiens, UniProt O60678); test: Inhibition of PRMT3 (unknown origin) assessed as reduction in incorporation of [3H]-labeled methyl group into biotinylated substrate using [3H-SAM] at 10 uM incubated for 1 hr by scintillation proximity assay; summary of the method: as §1
# [8] = molecular target: T3, Protein arginine N-methyltransferase 8 (Homo sapiens, UniProt Q9NR22); test: Covalent binding affinity to human PRMT8 assessed as covalent adduct. formation at 300 uM pre-incubated for 1 hr by mass spectrometry
# Summary of the method: (§2)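 PRMT protein at 15 μM was incubated 1 h at room temperature with a 20-fold molar excess of inhibitor (300 μM). The reaction was quenched with 0.1% aqueous TFA, separated by HPLC (5–95% acetonitrile in water) and analysed by ESI time-of-flight LC/MS for protein–ligand adduct mass.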
# Target sequence in this assay (Q9NR22 2-394 limits assumed): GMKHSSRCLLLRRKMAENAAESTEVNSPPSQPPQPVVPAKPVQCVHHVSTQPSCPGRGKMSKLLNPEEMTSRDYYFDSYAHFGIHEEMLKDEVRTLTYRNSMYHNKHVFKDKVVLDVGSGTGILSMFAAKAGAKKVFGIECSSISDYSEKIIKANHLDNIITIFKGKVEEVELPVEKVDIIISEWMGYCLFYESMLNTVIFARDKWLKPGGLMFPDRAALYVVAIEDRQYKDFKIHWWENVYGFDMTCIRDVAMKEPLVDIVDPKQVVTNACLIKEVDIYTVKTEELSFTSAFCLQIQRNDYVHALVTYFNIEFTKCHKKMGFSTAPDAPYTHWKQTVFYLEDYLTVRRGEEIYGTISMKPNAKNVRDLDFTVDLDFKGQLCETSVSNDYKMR
# Homo sapiens [9] = species on record: Homo sapiens; test: Selectivity index, ratio of IC50 for human PRMT3 to IC50 for human PRMT6
# [10] = molecular target: Histone-lysine N-methyltransferase EZH2 (Homo sapiens) (UniProt Q15910); test: Inhibition of PRC2 (unknown origin) assessed as reduction in incorporation of [3H]-labeled methyl group into biotinylated substrate using [3H-SAM] at 10 uM incubated for 1 hr by scintillation proximity assay; summary of the method: as §1
# [11] = molecular target: T3, Protein arginine N-methyltransferase 8; test: Inhibition of human PRMT8 using [3H]SAM as donor and [3H]methylated biotin-labeled peptide as substrate by scintillation proximity assay
# Summary of the method: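 Radiometric SPA: ³H-methyl transfer from ³H-SAM to biotin-labeled peptide, captured on streptavidin/scintillant-coated plate, counts per minute read; substrate and cofactor each at their Km for the enzyme; compound titrated; IC50 from triplicate determinations, mean ± SD.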
# Target sequence in this assay (Q9NR22 whole entry): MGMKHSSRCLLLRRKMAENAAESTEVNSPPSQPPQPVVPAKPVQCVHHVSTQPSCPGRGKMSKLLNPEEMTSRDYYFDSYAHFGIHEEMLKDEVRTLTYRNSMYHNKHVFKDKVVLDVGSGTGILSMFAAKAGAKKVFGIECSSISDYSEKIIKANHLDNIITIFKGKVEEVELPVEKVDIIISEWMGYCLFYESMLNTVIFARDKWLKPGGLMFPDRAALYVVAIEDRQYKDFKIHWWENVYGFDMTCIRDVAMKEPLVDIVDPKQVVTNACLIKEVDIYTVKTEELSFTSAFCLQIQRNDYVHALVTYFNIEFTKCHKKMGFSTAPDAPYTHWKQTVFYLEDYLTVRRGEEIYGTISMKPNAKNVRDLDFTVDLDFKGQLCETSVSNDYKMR
# [12] = molecular target: Histone-lysine N-methyltransferase, H3 lysine-79 specific (Homo sapiens) (UniProt Q8TEK3); test: Inhibition of DOT1L (unknown origin) at 10 uM using [3H-SAM] and nucleosome as substrate incubated for 1 hr by scintillation proximity assay; summary of the method: as §1
# [13] = molecular target: Protein arginine N-methyltransferase 5 (Homo sapiens) (UniProt O14744); test: Inhibition of PRMT5 (unknown origin) assessed as reduction in incorporation of [3H]-labeled methyl group into biotinylated substrate using [3H-SAM] at 10 uM incubated for 1 hr by scintillation proximity assay; summary of the method: as §1
# [14] = molecular target: T2, Protein arginine N-methyltransferase 3; test: Covalent binding affinity to human PRMT3 assessed as covalent adduct. formation at 300 uM pre-incubated for 1 hr by mass spectrometry; summary of the method: as §2
# [15] = molecular target: Histone-lysine N-methyltransferase NSD2 (Homo sapiens) (UniProt O96028); test: Inhibition of NSD2 (unknown origin) at 10 uM using [3H-SAM] and nucleosome as substrate incubated for 1 hr by scintillation proximity assay; summary of the method: as §1
# [16] = molecular target: T4, Protein arginine N-methyltransferase 6 (Homo sapiens, UniProt Q96LA8); test: Inhibition of Flag-tagged PRMT6 (unknown origin) expressed in HEK293 cells incubated for 20 hrs assessed as reduction in H3R2me2a levels; assay type: cell-based
# Homo sapiens [17] = species on record: Homo sapiens; test: Selectivity index, ratio of IC50 for human PRMT1 to IC50 for human PRMT6
# [18] = molecular target: T4, Protein arginine N-methyltransferase 6; test: Time dependent inhibition of human PRMT6 pre-incubated for 1 to 30 mins using [3H]SAM as donor and [3H]methylated biotin-labeled peptide as substrate by scintillation proximity assay; conditions: TDE = time-dependent effect
# Target sequence in this assay (Q96LA8 whole entry, looked up): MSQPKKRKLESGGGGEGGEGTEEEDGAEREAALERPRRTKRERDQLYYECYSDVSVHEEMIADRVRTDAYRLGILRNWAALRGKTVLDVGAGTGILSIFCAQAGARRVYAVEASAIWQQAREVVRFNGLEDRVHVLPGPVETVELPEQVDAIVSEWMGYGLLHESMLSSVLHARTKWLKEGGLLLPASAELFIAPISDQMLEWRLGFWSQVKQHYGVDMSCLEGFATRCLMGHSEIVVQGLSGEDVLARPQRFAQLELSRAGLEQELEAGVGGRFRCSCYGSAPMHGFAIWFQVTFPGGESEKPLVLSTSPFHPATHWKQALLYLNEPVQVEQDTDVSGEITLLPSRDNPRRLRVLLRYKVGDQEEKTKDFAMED
# [19] = molecular target: T1, Histone-arginine methyltransferase CARM1 (Homo sapiens); test: Inhibition of PRMT4 (unknown origin) assessed as reduction in incorporation of [3H]-labeled methyl group into biotinylated substrate using [3H-SAM] at 50 uM incubated for 1 hr by scintillation proximity assay relative to control; summary of the method: as §1
# [20] = molecular target: Histone-lysine N-methyltransferase SMYD3 (Homo sapiens) (UniProt Q9H7B4); test: Inhibition of SMYD3 (unknown origin) assessed as reduction in incorporation of [3H]-labeled methyl group into biotinylated substrate using [3H-SAM] at 10 uM incubated for 1 hr by scintillation proximity assay; summary of the method: as §1
# T2 sequence (O60678 2-531 limits assumed): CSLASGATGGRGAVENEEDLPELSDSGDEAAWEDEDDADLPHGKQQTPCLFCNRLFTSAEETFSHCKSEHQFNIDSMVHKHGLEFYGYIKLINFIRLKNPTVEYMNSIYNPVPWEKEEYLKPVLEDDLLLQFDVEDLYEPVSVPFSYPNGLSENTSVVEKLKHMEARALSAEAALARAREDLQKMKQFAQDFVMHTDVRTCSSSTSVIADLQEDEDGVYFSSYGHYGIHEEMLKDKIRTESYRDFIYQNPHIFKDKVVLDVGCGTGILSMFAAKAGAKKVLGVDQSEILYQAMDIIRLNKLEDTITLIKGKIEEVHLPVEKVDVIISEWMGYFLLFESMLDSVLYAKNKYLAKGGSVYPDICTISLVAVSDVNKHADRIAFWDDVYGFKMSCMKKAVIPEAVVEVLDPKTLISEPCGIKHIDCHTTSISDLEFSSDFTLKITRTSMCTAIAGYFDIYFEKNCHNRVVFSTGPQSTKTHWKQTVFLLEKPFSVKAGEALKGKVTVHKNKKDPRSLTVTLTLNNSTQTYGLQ
# Histone-lysine N-methyltransferase EHMT1 (Homo sapiens), sequence (Q9H9B1 whole entry): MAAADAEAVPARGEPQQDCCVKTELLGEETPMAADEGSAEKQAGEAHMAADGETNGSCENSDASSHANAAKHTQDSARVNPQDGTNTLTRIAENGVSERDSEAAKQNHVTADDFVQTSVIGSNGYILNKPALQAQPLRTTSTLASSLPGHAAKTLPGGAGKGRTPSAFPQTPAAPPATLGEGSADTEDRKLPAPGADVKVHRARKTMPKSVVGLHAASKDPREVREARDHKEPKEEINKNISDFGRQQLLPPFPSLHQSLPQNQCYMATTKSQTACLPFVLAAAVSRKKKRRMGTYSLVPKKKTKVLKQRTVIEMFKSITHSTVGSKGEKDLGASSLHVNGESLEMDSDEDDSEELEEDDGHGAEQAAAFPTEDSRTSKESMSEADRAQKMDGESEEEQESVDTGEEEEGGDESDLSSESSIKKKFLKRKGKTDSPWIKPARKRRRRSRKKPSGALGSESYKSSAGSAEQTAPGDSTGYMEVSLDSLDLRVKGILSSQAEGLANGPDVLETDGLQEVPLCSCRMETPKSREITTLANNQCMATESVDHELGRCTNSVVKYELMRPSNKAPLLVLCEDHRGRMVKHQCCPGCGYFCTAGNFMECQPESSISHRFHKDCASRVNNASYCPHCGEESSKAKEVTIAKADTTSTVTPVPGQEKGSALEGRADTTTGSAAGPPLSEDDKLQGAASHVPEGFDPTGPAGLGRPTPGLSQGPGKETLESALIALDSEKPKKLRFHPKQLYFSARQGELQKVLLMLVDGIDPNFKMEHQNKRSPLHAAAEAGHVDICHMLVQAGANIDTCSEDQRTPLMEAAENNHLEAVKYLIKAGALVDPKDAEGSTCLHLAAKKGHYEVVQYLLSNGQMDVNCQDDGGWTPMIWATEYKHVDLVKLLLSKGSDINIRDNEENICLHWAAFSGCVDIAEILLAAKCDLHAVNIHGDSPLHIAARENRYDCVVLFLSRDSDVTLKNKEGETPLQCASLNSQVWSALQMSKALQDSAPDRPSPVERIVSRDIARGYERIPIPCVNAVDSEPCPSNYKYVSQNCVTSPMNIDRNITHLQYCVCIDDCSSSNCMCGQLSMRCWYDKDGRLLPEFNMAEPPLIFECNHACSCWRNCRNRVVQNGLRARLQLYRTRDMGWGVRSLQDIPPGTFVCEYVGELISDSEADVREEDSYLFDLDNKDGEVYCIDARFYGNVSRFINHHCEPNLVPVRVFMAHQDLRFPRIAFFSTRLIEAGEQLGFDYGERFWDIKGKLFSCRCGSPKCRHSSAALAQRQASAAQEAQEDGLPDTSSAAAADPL
# Protein arginine N-methyltransferase 5 (Homo sapiens), sequence (O14744 whole entry): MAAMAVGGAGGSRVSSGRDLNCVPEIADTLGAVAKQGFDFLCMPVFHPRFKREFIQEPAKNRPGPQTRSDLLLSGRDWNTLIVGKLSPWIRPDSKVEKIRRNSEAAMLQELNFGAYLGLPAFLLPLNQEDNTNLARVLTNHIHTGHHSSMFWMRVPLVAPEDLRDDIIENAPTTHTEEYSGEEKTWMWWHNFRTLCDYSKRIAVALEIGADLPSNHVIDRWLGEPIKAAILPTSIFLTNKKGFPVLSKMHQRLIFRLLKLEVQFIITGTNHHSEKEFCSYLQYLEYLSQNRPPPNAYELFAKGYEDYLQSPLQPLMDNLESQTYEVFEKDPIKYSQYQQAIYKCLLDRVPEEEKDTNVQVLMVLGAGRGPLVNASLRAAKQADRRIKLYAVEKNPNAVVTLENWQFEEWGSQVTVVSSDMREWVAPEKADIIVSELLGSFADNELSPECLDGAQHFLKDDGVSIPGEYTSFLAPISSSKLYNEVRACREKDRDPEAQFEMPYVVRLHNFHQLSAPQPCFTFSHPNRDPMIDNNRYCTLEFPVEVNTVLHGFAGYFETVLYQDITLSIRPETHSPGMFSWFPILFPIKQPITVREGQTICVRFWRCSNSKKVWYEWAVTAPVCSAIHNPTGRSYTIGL
# Histone-lysine N-methyltransferase NSD2 (Homo sapiens), sequence (O96028 whole entry): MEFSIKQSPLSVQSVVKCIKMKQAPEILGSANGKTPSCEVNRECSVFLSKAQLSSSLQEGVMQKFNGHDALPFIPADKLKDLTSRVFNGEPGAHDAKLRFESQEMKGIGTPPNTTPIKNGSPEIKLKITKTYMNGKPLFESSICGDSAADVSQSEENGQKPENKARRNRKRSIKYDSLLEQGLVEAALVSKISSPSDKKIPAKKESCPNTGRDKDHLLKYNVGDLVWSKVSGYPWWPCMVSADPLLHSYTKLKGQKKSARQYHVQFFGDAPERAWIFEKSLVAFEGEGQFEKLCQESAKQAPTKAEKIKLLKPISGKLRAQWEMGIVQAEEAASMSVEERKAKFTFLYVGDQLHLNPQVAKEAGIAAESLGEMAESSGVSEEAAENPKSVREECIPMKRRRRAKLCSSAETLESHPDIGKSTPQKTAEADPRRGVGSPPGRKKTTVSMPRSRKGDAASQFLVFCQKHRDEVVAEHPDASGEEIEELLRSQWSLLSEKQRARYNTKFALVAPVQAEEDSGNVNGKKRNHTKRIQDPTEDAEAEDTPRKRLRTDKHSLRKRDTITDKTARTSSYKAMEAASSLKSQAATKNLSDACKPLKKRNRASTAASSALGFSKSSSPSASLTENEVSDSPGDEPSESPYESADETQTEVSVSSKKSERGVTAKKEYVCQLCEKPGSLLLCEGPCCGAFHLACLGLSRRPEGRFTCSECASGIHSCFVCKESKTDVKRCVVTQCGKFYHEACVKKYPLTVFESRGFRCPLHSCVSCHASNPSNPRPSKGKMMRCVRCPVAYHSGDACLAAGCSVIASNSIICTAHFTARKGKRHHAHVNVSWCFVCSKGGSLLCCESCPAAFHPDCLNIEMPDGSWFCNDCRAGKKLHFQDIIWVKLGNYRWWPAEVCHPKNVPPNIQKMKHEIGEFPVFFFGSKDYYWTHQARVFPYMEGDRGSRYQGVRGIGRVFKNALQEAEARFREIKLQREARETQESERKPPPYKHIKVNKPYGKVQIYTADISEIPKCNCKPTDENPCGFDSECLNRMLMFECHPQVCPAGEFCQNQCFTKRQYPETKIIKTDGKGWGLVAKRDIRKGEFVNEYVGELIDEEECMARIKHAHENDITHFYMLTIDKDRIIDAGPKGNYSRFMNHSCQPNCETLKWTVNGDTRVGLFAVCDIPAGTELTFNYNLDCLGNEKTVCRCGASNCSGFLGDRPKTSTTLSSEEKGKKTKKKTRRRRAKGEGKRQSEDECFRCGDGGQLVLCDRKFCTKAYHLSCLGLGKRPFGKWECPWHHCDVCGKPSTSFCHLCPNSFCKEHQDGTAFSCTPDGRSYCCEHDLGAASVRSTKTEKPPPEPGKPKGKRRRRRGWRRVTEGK
structure (smiles),measurement,setting,value
C=CC(=O)Nc1cccc(-c2c[nH]cc2CN(C)CCN)c1,inhibition,[1],inactive
same,inhibition,[2],inactive
same,inhibition,[3],inactive
same,inhibition,[4],inactive
same,inhibition,[5],> 50%
same,inhibition,[6],inactive
same,inhibition,[7],> 90%
same,Activity,[8],inactive
same,Ratio IC50,Homo sapiens [9],167
same,inhibition,[10],inactive
same,IC50,[11],110 nM
same,inhibition,[12],inactive
same,inhibition,[13],inactive
same,Activity,[14],inactive
same,inhibition,[15],inactive
same,IC50,[16],1300 nM
same,inhibition,[16],Dose-dependent effect
same,Ratio IC50,Homo sapiens [17],6
same,inhibition,[18],Tde
same,inhibition,[19],> 50%
same,inhibition,[20],inactive
